Data from ChEMBL document CHEMBL1158731, “Anti-babesial and anti-plasmodial compounds from Phyllanthus niruri” (J Nat Prod, 2005).
≈ marks a conversion by molar mass, not a printed value.

Legend:
[1] = tested on: Plasmodium falciparum; experiment: Antiplasmodial activity against chloroquine-susceptible Plasmodium falciparum FCR3 in human erythrocytes after 24 hrs; type: functional, organism-based; details: FCR3, 24 h
Procedure, shortened: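 P. falciparum FCR-3 kept in culture and synchronized with 5% D-sorbitol, then washed in RPMI 1640. Infected RBCs resuspended at 0.25-0.50% parasitemia in RPMI 1640 with 10% human serum, 25 mM Hepes, gentamicin and Na2CO3, then incubated with test solution at 37 °C under 5% CO2. Stopped once controls reached 20% schizonts. Schizonts counted on Giemsa smears; IC50 read from the inhibition-versus-concentration graph.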

[2] = tested on: Babesia gibsoni; experiment: Antibabesial activity against Babesia gibsoni in dog erythrocytes after 72 hrs; type: functional, organism-based
[3] = Cytotoxicity against human RBC; type: cell-based; details: erythrocyte
[4] = Cytotoxicity against dog RBC; type: cell-based, Canis lupus familiaris; details: erythrocyte

Compound | IC50 [1] [µg/mL] | IC50 [2] [µg/mL] | Activity [3] | Activity [4]
O=C(O[C@H]1O[C@H](COC(=O)c2cc(O)c(O)c3oc(=O)c4cc(O)c(O)c(O)c4c23)[C@@H](O)[C@H](O)[C@H]1O)c1cc(O)c(O)c(O)c1 | 1.4 (≈ 2.21 µM) | 4.7 (≈ 7.41 µM) | Non-toxic | Non-toxic
O=c1c(O[C@@H]2O[C@H](CO)[C@@H](O)[C@H](O)[C@H]2O[C@@H]2OC[C@@H](O)[C@H](O)[C@H]2O)c(-c2ccc(O)c(O)c2)oc2cc(O)cc(O)c12 | 11 (≈ 18.4 µM) | 35.2 (≈ 59 µM) | Non-toxic | Non-toxic
O=C(O[C@@H]1O[C@H](CO)[C@@H](O)[C@H](O)[C@H]1O)c1cc(O)c(O)c(O)c1 | 4.6 (≈ 13.8 µM) | 7.5 (≈ 22.6 µM) | Non-toxic | Non-toxic
CC[C@H](CC[C@@H](C)[C@H]1CC[C@H]2[C@@H]3CC=C4C[C@@H](O)CC[C@]4(C)[C@H]3CC[C@]12C)C(C)C [BETA-SITOSTEROL] | 32 (≈ 77.2 µM) | 61.6 (≈ 149 µM) | Non-toxic | Non-toxic
CC(=O)NCC(=O)O.N=C(N)c1ccc(/N=N/Nc2ccc(C(=N)N)cc2)cc1 [DIMINAZEN ACETURATE] | – | 0.6 | – | –
O=C(O)c1cc(O)c(O)c(O)c1 [GALLIC ACID] | 14.8 (≈ 87 µM) | 13.4 (≈ 78.8 µM) | Non-toxic | Non-toxic
